The source made the active and inactive calls.
Experiments:
Mus musculus [1] = test: Neurotoxicity against ip dosed mouse by rotarod test after 0.5 hrs; type: toxicity, organism-based; details: in vivo
Summary of the method: (§1)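 Mice were trained on a 1-in. knurled rod turning at 6 rpm, then given 30, 100 or 300 mg/kg ip as a suspension in 0.5% methylcellulose. They were tested at 0.5 h and 4.0 h. Neurotoxicity meant failure to keep balance on the rod for at least 1 min in each of four trials. The minimal dose affecting half or more of the mice was recorded.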

Mus musculus [2] = test: Anticonvulsant activity in ip dosed mouse assessed as inhibition of PTZ-induced clonic seizure after 0.5 hrs; type: functional; details: for minimal effective dose: read-out: MED
Summary of the method: (§2)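 Male Kunming mice were dosed ip with the compound suspended in 0.5% methylcellulose at 30, 100 and 300 mg/kg, one to four mice per dose. Pentylenetetrazole in 0.9% saline was given subcutaneously at 0.5 h and 4.0 h. Protection meant no threshold seizure, i.e. no single clonic spasm episode lasting at least 5 s. The minimal dose active in half or more of the mice was recorded.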

Mus musculus [3] = test: Anticonvulsant activity in ip dosed mouse assessed as inhibition of PTZ-induced clonic seizure after 4 hrs; type: functional; details: for minimal effective dose: read-out: MED; summary of the method: as §2
Mus musculus [4] = test: Anticonvulsant activity in ip dosed mouse assessed as inhibition of maximum electric shock-induced hind limb tonic extension after 4 hrs; type: functional; details: Hindlimb; for minimal effective dose: read-out: MED
Summary of the method: (§3)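 Male Kunming mice received the compound ip as a suspension in 0.5% methylcellulose at 30, 100 and 300 mg/kg, one to four mice per dose. At 0.5 h and 4.0 h, a 60-Hz, 50-mA current was given through corneal electrodes for 0.25 s. Absence of hindlimb tonic extension counted as protection. The minimal dose protecting half or more of the mice was recorded.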

Mus musculus [5] = test: Neurotoxicity against ip dosed mouse by rotarod test after 4 hrs; type: toxicity, organism-based; details: in vivo; summary of the method: as §1
Mus musculus [6] = test: Anticonvulsant activity in ip dosed mouse assessed as inhibition of maximum electric shock-induced hind limb tonic extension after 0.5 hrs; type: functional; details: Hindlimb; for minimal effective dose: read-out: MED; summary of the method: as §3
Mus musculus [7] = test: Protective index, ratio of TD50 for mouse to ED50 for inhibition of subcutaneous pentylenetetrazole-induced seizure in mouse; type: functional
Mus musculus [8] = organism: Mus musculus; test: Protective index, ratio of TD50 for mouse to ED50 for inhibition of maximal electroshock-induced seizure in mouse; type: functional
[9] = Toxicity against ip dosed mouse; type: organism-based; details: in vivo
Mus musculus [10] = test: Anticonvulsant activity in ip dosed mouse assessed as inhibition of PTZ-induced clonic seizure; type: functional
Summary of the method: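 Male Kunming mice (20 ± 2.0 g) were used. Test drug was given ip to groups of 10 mice over a range of doses until at least three points fell between 10% and 90% seizure protection or minimal neurotoxicity. […] Neurotoxicity was scored on the rotorod 30 min after dosing. PI = TD50/ED50.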

Mus musculus [11] = test: Anticonvulsant activity in ip dosed mouse assessed as inhibition of maximum electric shock-induced hind limb tonic extension; type: functional; details: Hindlimb

| SMILES | MED (Mus musculus [1]) [mg/kg] | Activity (Mus musculus [2]) | Activity (Mus musculus [3]) | Activity (Mus musculus [4]) | MED (Mus musculus [5]) [mg/kg] | minimal effective dose (Mus musculus [6]) [mg/kg] | Activity (Mus musculus [1]) | minimal effective dose (Mus musculus [2]) [mg/kg] | minimal effective dose (Mus musculus [4]) [mg/kg] | Activity (Mus musculus [5]) | Ratio (Mus musculus [7]) | Ratio (Mus musculus [8]) | minimal effective dose (Mus musculus [3]) [mg/kg] | TD50 [9] [mg/kg] | ED50 (Mus musculus [10]) [mg/kg] | ED50 (Mus musculus [11]) [mg/kg] | Activity (Mus musculus [6]) |
| --- | --- | --- | --- | --- | --- | --- | --- | --- | --- | --- | --- | --- | --- | --- | --- | --- | --- |
| COc1cc(C(=O)NN2C(=O)NC3(CC3(C)C)C2=O)cc(OC)c1OC (centres undefined) | 100 | inactive | inactive | inactive | 300 | 300 | – | – | – | – | – | – | – | – | – | – | – |
| CC1(C)CC12NC(=O)N(NC(=O)c1ccc(Cl)cc1)C2=O (centres undefined) | – | – | inactive | – | – | 100 | Not Active | 300 | 300 | Not Active | – | – | – | – | – | – | – |
| CC1(C)CC12NC(=O)N(NC(=O)c1ccc([N+](=O)[O-])cc1)C2=O (centres undefined) | – | – | inactive | – | – | 300 | Not Active | 300 | 300 | Not Active | – | – | – | – | – | – | – |
| CC1(C)CC12NC(=O)N(N1C(=O)c3ccccc3C1=O)C2=O (centres undefined) | – | – | – | – | – | 30 | Not Active | 300 | 100 | Not Active | 2.8 | 17.8 | 300 | 387 | 137 | 13.7 | – |
| CC1(C)CC12NC(=O)N(NC(=O)c1ccccc1)C2=O (centres undefined) | 300 | – | inactive | inactive | – | 300 | – | 300 | – | Not Active | – | – | – | – | – | – | – |
| CC1(C)CC12NC(=O)N(NC(=O)c1ccncc1)C2=O (centres undefined) | 100 | inactive | inactive | – | 300 | – | – | – | 300 | – | – | – | – | – | – | – | inactive |
| COc1ccc(C(=O)NN2C(=O)NC3(CC3(C)C)C2=O)cc1OC (centres undefined) | – | inactive | – | – | 300 | 300 | Not Active | – | 300 | – | – | – | 300 | – | – | – | – |
| CC1(C)CC12NC(=O)N(NC(=O)c1ccc(F)cc1)C2=O (centres undefined) | – | – | inactive | – | 300 | 100 | Not Active | 300 | 300 | – | – | – | – | – | – | – | – |
| CC1(C)CC12NC(=O)N(NC(=O)c1cccs1)C2=O (centres undefined) | 100 | inactive | inactive | – | 300 | – | – | – | 300 | – | – | – | – | – | – | – | inactive |
| CC1(C)CC12NC(=O)N(NC(=O)c1ccccc1Cl)C2=O (centres undefined) | – | – | inactive | inactive | 300 | 300 | Not Active | 300 | – | – | – | – | – | – | – | – | – |
| CC1(C)CC12NC(=O)N(NC(=O)c1ccco1)C2=O (centres undefined) | 100 | inactive | inactive | – | 300 | – | – | – | 300 | – | – | – | – | – | – | – | inactive |
| CC(C)(C)c1ccc(C(=O)NN2C(=O)NC3(CC3(C)C)C2=O)cc1 (centres undefined) | – | – | inactive | – | – | 30 | Not Active | 100 | 100 | Not Active | 1.8 | 15.5 | – | 382 | 208 | 25.3 | – |
| NC(=O)N1c2ccccc2C=Cc2ccccc21 [CARBAMAZEPINE] | – | – | – | – | – | – | – | – | – | – | – | – | – | – | > 100 | 8.8 | – |

Source: ChEMBL document CHEMBL1629500, “Synthesis and anticonvulsant activity of N-3-arylamide substituted 5,5-cyclopropanespirohydantoin derivatives” (Eur J Med Chem, 2010)
